{"source": "the RNAGym collection of RNA variant scans (doi:10.1002/anie.201605470)", "parents": {"B1": {"name": "Osa-1-4 twister ribozyme (parent)", "chain": "CCGCCUAACACUGCCAAUGCCGGUCCCAAGCCCGGAUAAAAGUGGAGGGGGCGG"}}}
{"variants_of": "B1", "test": "self-cleavage, relative activity (ratio to wild type); higher = more cleavage; co-transcriptional", "in_short": "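A DNA template encoding a 54-nucleotide twister ribozyme from Oryza sativa was made so that each of the 48 positions downstream of the cleavage site carried 97 % wild-type base and 1 % of each other base. Transcription in vitro ran for 2 h at 37 °C, during which the ribozyme could cleave itself. Reverse transcription used a template-switching oligonucleotide, and the products were PCR-amplified and deep-sequenced. Each read was scored as cleaved or uncleaved by whether upstream sequence was present, and relative activity is the fraction cleaved normalised to wild type.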"}
{"variant": "C31U G45U", "self-cleavage": 0.04}
{"variant": "C31U G45C", "self-cleavage": 0.04}
{"variant": "C31U G45A", "self-cleavage": 0.04}
{"variant": "C31A G13C", "self-cleavage": 0.01}
{"variant": "C31A G13A", "self-cleavage": 0.01}
{"variant": "C31A G13U", "self-cleavage": 0.02}
{"variant": "C31U G47C", "self-cleavage": 0.03}
{"variant": "C31U G47A", "self-cleavage": 0.05}
{"variant": "C31U G47U", "self-cleavage": 0.05}
{"variant": "C31A G34C", "self-cleavage": 0.04}
{"variant": "C31A G34A", "self-cleavage": 0.05}
{"variant": "C31A G34U", "self-cleavage": 0.04}
{"variant": "C31A G45U", "self-cleavage": 0.02}
{"variant": "C31A G45C", "self-cleavage": 0.01}
{"variant": "C31A G45A", "self-cleavage": 0.02}
{"variant": "C32A G19U", "self-cleavage": 0.04}
{"variant": "C32A G19A", "self-cleavage": 0.07}
{"variant": "C32A G19C", "self-cleavage": 0.02}
{"variant": "C31U U24C", "self-cleavage": 0.05}
{"variant": "C31U U24G", "self-cleavage": 0.03}
{"variant": "C31U U24A", "self-cleavage": 0.02}
{"variant": "C31G U18G", "self-cleavage": 0.15}
{"variant": "C31G U18A", "self-cleavage": 0.1}
{"variant": "C31G U18C", "self-cleavage": 0.13}
{"variant": "C32A G50U", "self-cleavage": 0.08}
{"variant": "C32A G50C", "self-cleavage": 0.07}
{"variant": "C32A G50A", "self-cleavage": 0.05}
{"variant": "C31U U43C", "self-cleavage": 0.08}
{"variant": "C31U U43A", "self-cleavage": 0.17}
{"variant": "C31U U43G", "self-cleavage": 0.1}
{"variant": "C31G G53U", "self-cleavage": 0.07}
{"variant": "C31G G53A", "self-cleavage": 0.08}
{"variant": "C31G G53C", "self-cleavage": 0.04}
{"variant": "G30U U43G", "self-cleavage": 0.04}
{"variant": "G30U U43C", "self-cleavage": 0.04}
{"variant": "G30U U43A", "self-cleavage": 0.04}
{"variant": "C31G G13C", "self-cleavage": 0.06}
{"variant": "C31G G13A", "self-cleavage": 0.06}
{"variant": "C31G G13U", "self-cleavage": 0.04}
{"variant": "C32A U18A", "self-cleavage": 0.11}
{"variant": "C32A U18G", "self-cleavage": 0.19}
{"variant": "C32A U18C", "self-cleavage": 0.07}
{"variant": "C31G G30U", "self-cleavage": 0.04}
{"variant": "C31G G30C", "self-cleavage": 0.03}
{"variant": "C31G G30A", "self-cleavage": 0.04}
{"variant": "C32A G34U", "self-cleavage": 0.05}
{"variant": "C32A G34C", "self-cleavage": 0.08}
{"variant": "C32A G34A", "self-cleavage": 0.06}
{"variant": "C32A G42U", "self-cleavage": 0.02}
{"variant": "C32A G42C", "self-cleavage": 0.06}
{"variant": "C32A G42A", "self-cleavage": 0.06}
{"variant": "C31A C9A", "self-cleavage": 0.02}
{"variant": "C31A C9U", "self-cleavage": 0.03}
{"variant": "C31A C9G", "self-cleavage": 0.04}
{"variant": "C31A G50C", "self-cleavage": 0.04}
{"variant": "C31A G50A", "self-cleavage": 0.04}
{"variant": "C31A G50U", "self-cleavage": 0.04}
{"variant": "G30U U24C", "self-cleavage": 0.02}
{"variant": "G30U U24G", "self-cleavage": 0.01}
{"variant": "G30U U24A", "self-cleavage": 0.02}
{"variant": "C31A G53U", "self-cleavage": 0.03}
{"variant": "C31A G53C", "self-cleavage": 0.01}
{"variant": "C31A G53A", "self-cleavage": 0.04}
{"variant": "C31U G22U", "self-cleavage": 0.3}
{"variant": "C31U G22C", "self-cleavage": 0.07}
{"variant": "C31U G22A", "self-cleavage": 0.52}
{"variant": "C31U G19A", "self-cleavage": 0.14}
{"variant": "C31U G19C", "self-cleavage": 0.06}
{"variant": "C31U G19U", "self-cleavage": 0.05}
{"variant": "C32G C33A", "self-cleavage": 0.07}
{"variant": "C32G C33U", "self-cleavage": 0.07}
{"variant": "C32G C33G", "self-cleavage": 0.05}
{"variant": "C31U G44U", "self-cleavage": 0.51}
{"variant": "C31U G44C", "self-cleavage": 0.62}
{"variant": "C31U G44A", "self-cleavage": 0.29}
{"variant": "C31U G23U", "self-cleavage": 0.04}
{"variant": "C31U G23C", "self-cleavage": 0.04}
{"variant": "C31U G23A", "self-cleavage": 0.07}
{"variant": "C31G U37A", "self-cleavage": 0.12}
{"variant": "C31G U37C", "self-cleavage": 0.09}
{"variant": "C31G U37G", "self-cleavage": 0.14}
{"variant": "C31U G42A", "self-cleavage": 0.09}
{"variant": "C31U G42C", "self-cleavage": 0.07}
{"variant": "C31U G42U", "self-cleavage": 0.03}
{"variant": "C31A G48C", "self-cleavage": 0.02}
{"variant": "C31A G48U", "self-cleavage": 0.01}
{"variant": "C31A G48A", "self-cleavage": 0.02}
{"variant": "C32A U24G", "self-cleavage": 0.02}
{"variant": "C32A U24C", "self-cleavage": 0.04}
{"variant": "C32A U24A", "self-cleavage": 0.06}
{"variant": "C31G G44C", "self-cleavage": 0.07}
{"variant": "C31G G44U", "self-cleavage": 0.05}
{"variant": "C31G G44A", "self-cleavage": 0.08}
{"variant": "C31G U12G", "self-cleavage": 0.05}
{"variant": "C31G U12A", "self-cleavage": 0.08}
{"variant": "C31G U12C", "self-cleavage": 0.06}
{"variant": "C31A G54U", "self-cleavage": 0.05}
{"variant": "C31A G54C", "self-cleavage": 0.04}
{"variant": "C31A G54A", "self-cleavage": 0.04}
{"variant": "C31A G49U", "self-cleavage": 0.02}
{"variant": "C31A G49C", "self-cleavage": 0.01}
{"variant": "C31A G49A", "self-cleavage": 0.02}
{"variant": "C32A G54C", "self-cleavage": 0.06}
{"variant": "C32A G54U", "self-cleavage": 0.18}
{"variant": "C32A G54A", "self-cleavage": 0.11}
{"variant": "C31U G48A", "self-cleavage": 0.05}
{"variant": "C31U G48U", "self-cleavage": 0.04}
{"variant": "C31U G48C", "self-cleavage": 0.05}
{"variant": "C32A G45C", "self-cleavage": 0.02}
{"variant": "C32A G45A", "self-cleavage": 0.04}
{"variant": "C32A G45U", "self-cleavage": 0.03}
{"variant": "C31A G19U", "self-cleavage": 0.02}
{"variant": "C31A G19A", "self-cleavage": 0.04}
{"variant": "C31A G19C", "self-cleavage": 0.02}
{"variant": "C32A G48U", "self-cleavage": 0.03}
{"variant": "C32A G48C", "self-cleavage": 0.04}
{"variant": "C32A G48A", "self-cleavage": 0.03}
{"variant": "C31U G34A", "self-cleavage": 0.42}
{"variant": "C31U G34C", "self-cleavage": 0.24}
{"variant": "C31U G34U", "self-cleavage": 0.56}
{"variant": "C31U G13U", "self-cleavage": 0.05}
{"variant": "C31U G13A", "self-cleavage": 0.89}
{"variant": "C31U G13C", "self-cleavage": 0.02}
{"variant": "C31A C32G", "self-cleavage": 0.02}
{"variant": "C31A C32A", "self-cleavage": 0.04}
{"variant": "C31A C32U", "self-cleavage": 0.01}
{"variant": "C31A G42A", "self-cleavage": 0.03}
{"variant": "C31A G42U", "self-cleavage": 0.01}
{"variant": "C31A G42C", "self-cleavage": 0.02}
{"variant": "C32A G35U", "self-cleavage": 0.07}
{"variant": "C32A G35C", "self-cleavage": 0.05}
{"variant": "C32A G35A", "self-cleavage": 0.06}
{"variant": "C31U C32A", "self-cleavage": 0.05}
{"variant": "C31U C32U", "self-cleavage": 0.09}
{"variant": "C31U C32G", "self-cleavage": 0.08}
{"variant": "C31U C52G", "self-cleavage": 0.75}
{"variant": "C31U C52U", "self-cleavage": 0.96}
{"variant": "C31U C52A", "self-cleavage": 0.57}
{"variant": "C31G G50C", "self-cleavage": 0.07}
{"variant": "C31G G50U", "self-cleavage": 0.06}
{"variant": "C31G G50A", "self-cleavage": 0.11}
{"variant": "C31U G30C", "self-cleavage": 0.03}
{"variant": "C31U G30A", "self-cleavage": 0.03}
{"variant": "C31U G30U", "self-cleavage": 0.03}
{"variant": "C32A G22A", "self-cleavage": 0.08}
{"variant": "C32A G22U", "self-cleavage": 0.06}
{"variant": "C32A G22C", "self-cleavage": 0.03}
{"variant": "C31G G19U", "self-cleavage": 0.05}
{"variant": "C31G G19C", "self-cleavage": 0.02}
{"variant": "C31G G19A", "self-cleavage": 0.08}
{"variant": "C31G G45C", "self-cleavage": 0.03}
{"variant": "C31G G45U", "self-cleavage": 0.03}
{"variant": "C31G G45A", "self-cleavage": 0.04}
{"variant": "C32A G13U", "self-cleavage": 0.01}
{"variant": "C32A G13C", "self-cleavage": 0.01}
{"variant": "C32A G13A", "self-cleavage": 0.01}
{"variant": "C31G C32U", "self-cleavage": 0.04}
{"variant": "C31G C32G", "self-cleavage": 0.1}
{"variant": "C31G C32A", "self-cleavage": 0.02}
{"variant": "C31U G35A", "self-cleavage": 0.87}
{"variant": "C31U G35C", "self-cleavage": 0.14}
{"variant": "C31U G35U", "self-cleavage": 0.85}
{"variant": "C31U U37C", "self-cleavage": 0.94}
{"variant": "C31U U37G", "self-cleavage": 1}
{"variant": "C31U U37A", "self-cleavage": 0.84}
{"variant": "G30U U12G", "self-cleavage": 0.03}
{"variant": "G30U U12C", "self-cleavage": 0.03}
